Assay results from different studies.
Compare with care: the assays were run in different laboratories.
Read-out: haemolysis
Host: human

C=C1CC[C@@H]2C(C)(C)CCC[C@@]2(C)[C@@H]1CC/C(C)=C/C(=O)OC — haemolysis (500 µg/mL, 3 h): 50%
OC(Cn1cncn1)(Cn1cncn1)c1ccc(F)cc1F — haemolysis (2 µg/mL, 1 h): 3.79%
COc1c(F)cccc1C=NNc1nc(-c2ccc(F)cc2)cs1 — haemolysis (50 µM, 30 min, pH 7.4): 20%
CCCCCCCCCCCCNCc1ccc(CNC(=O)c2csc3nc[nH]c(=O)c23)cc1 — haemolysis (100 µM, 1 h): ~3%
C=C1CC[C@@H]2[C@](C)(CCC[C@]2(C)C(=O)O)[C@H]1CC/C(C)=C/C(=O)O — haemolysis (350 µg/mL, 3 h): 50%
NCCc1ccc(Oc2ccc(-c3noc(-c4ccc(O)cc4)n3)cc2)cc1 — haemolysis (4 µg/mL, 1 h): 2.5%
C[C@@H]1[C@H](O)[C@@H](C)/C=C/C=C/C=C/C=C/C=C/C=C/C=C/[C@H](O[C@@H]2O[C@H](C)[C@@H](O)[C@H](N)[C@@H]2O)C[C@@H]2O[C@](O)(C[C@@H](O)C[C@@H](O)[C@H](O)CC[C@@H](O)C[C@@H](O)CC(=O)O[C@H]1C)C[C@H](O)[C@H]2C(=O)O — haemolysis (8 µg/mL, 1 h): 102%
Cc1ccc(C=NNc2nc(-c3ccc(F)cc3)cs2)c(Br)c1 — haemolysis (100 µM, 30 min, pH 7.4): 31.6%
CCN(CC)CCCC(C)Nc1ccnc2cc(Cl)ccc12 (stereo not shown) — haemolysis (100 mM, 45 min): 28.7%
Cc1ccc(C=NNc2nc(-c3ccc(F)cc3)cs2)o1 — haemolysis (10 µM, 30 min, pH 7.4): 1.2%
c1ccc(CN(CCN(Cc2ccccn2)Cc2ccccn2)Cc2ccccn2)nc1 — haemolysis (200 µM, 1 h, pH 7.2): ≤ 1%
Oc1ccc(Cl)cc1C=NNc1nc(-c2ccc(F)cc2)cs1 — haemolysis (10 µM, 30 min, pH 7.4): 3.11%
O=C(O)CN(CCN(CC(=O)O)CC(=O)O)CC(=O)O — haemolysis (200 µM, 1 h, pH 7.2): ≤ 1%
